Reference: ChEMBL document CHEMBL1800057, “Discovery of dual inducible/neuronal nitric oxide synthase (iNOS/nNOS) inhibitor development candidate 4-((2-cyclobutyl-1H-imidazo[4,5-b]pyrazin-1-yl)methyl)-7,8-difluoroquinolin-2(1H)-one (KD7332) part 2: identification of a novel, potent, and selective series of benzimidazole-quinolinone …” (J Med Chem, 2010)
Calls of active or inactive are those of the source. The calls are words filed in the database; no cut-off is given here.

What was measured:
[1] = Volume of distribution at steady state in rhesus monkey at 3 mg/kg, iv and 10 mg/kg, po; assay type: ADME, organism-based, Macaca mulatta; conditions: in vivo, read-out: Vdss
Method in brief: (§1)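 Rhesus pharmacokinetics: 3 mg/kg iv and 10 mg/kg po, HCl salt. Clp, t1/2, Vdss, Cmax, AUC, oral t1/2 and %F reported.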

[2] = Cmax in rhesus monkey at 3 mg/kg, iv and 10 mg/kg, po; assay type: ADME, organism-based, Macaca mulatta; conditions: in vivo; method in brief: as §1
[3] = Half life in rhesus monkey at 3 mg/kg, iv and 10 mg/kg, po; assay type: ADME, organism-based, Macaca mulatta; conditions: in vivo; method in brief: as §1
[4] = Plasma clearance in rhesus monkey at 3 mg/kg, iv and 10 mg/kg, po; assay type: ADME, organism-based, Macaca mulatta; method in brief: as §1
[5] = AUC in rhesus monkey at 3 mg/kg, iv and 10 mg/kg, po; assay type: ADME, organism-based, Macaca mulatta; conditions: plasma; method in brief: as §1
[6] = Half life in rhesus monkey at 10 mg/kg, po; assay type: ADME, organism-based, Macaca mulatta; parameters: dose 10 mg/kg, route oral; conditions: in vivo
[7] = Bioavailability in rhesus monkey at 3 mg/kg, iv and 10 mg/kg, po; assay type: ADME, organism-based, Macaca mulatta; conditions: in vivo; method in brief: as §1
Mus musculus [8] = experiment: Antiallodynic activity against von Frey hair mechanically stimulated neuropathic pain in mouse Chung model of neuropathic pain assessed as attenuation of tactile allodynia at 300 mg/kg, po; assay type: functional, organism-based; parameters: dose 300 mg/kg
Mus musculus [9] = experiment: Antinociceptive activity against formalin-induced pain in mouse assessed as attenuation of nocifensive phase 2 behaviors during phase 2 (25 to 45 mins post formalin injection) administered via oral gavage 30 mins before to formalin challenge; assay type: functional
Method in brief: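 Mice were given compound by oral gavage in PEG/Tween 80/PVP + CMC vehicle 30 min before 20 μL of 5% formalin was injected into the left hind paw. Paw flinching, licking and biting were timed in 5 min bins by a single observer. Read-out was time in nociceptive behaviour at 25-45 min. Mean ± SE, n = 5-6, one-way ANOVA with post hoc tests.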

Mus musculus [10] = experiment: Neurotoxicity in C57Bl/6j mouse assessed as inability to maintain equilibrium on rotarod up to 1000 mg/kg, po determined 1 to 3 hrs postdose by rotarod test; assay type: toxicity, organism-based; parameters: dose 1000 mg/kg, route oral; conditions: in vivo
Method in brief: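 Male C57Bl/6j mice were acclimated to the rotarod at 4 rpm, then given two training sessions on an accelerating rod (4-40 rpm over 300 s). Only mice with latencies >60 s were kept. After oral dosing, latency to fall from the accelerating rod was recorded at 1, 2 and 3 h.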

Mus musculus [11] = experiment: Inhibition of LPS-induced iNOS activation in BALB/c mouse assessed as plasma nitrate levels at 30 mg/kg administered via oral gavage before LPS challenge measured after 6 to 8 hrs using 2,3-diaminonaphthalene by fluorescence assay relative to control; assay type: functional
Method in brief: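 Male BALB/c mice dosed by oral gavage (90% PEG/5% Tween 80/5% PVP + 0.5% w/v CMC) immediately before LPS (10 mg/kg ip in 0.9% NaCl). Mice killed at 6 h. EDTA plasma analysed for nitrate and drug levels; nitrite measured by DAN fluorescence.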

[12] = target: Nitric oxide synthase, inducible (Homo sapiens, UniProt P35228); experiment: Inhibition of human iNOS expressed in HEK293 cells assessed as inhibition of nitric oxide production after 18 hrs using 2,3-diaminonaphthalene by fluorescence assay; assay type: cell-based
Method in brief: (§2)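 HEK293 cells grown to ~70% confluence in DMEM/10% FBS with pen/strep, transiently transfected with 10 μg human or murine iNOS plasmid plus Fugene 6 for 4 h at 37 °C, 10% CO2. Cells replated at 5e5 cells/mL and dosed with compound at once; 1400W (100 μM final) as positive control. After 18 h, DAN (10 μg/mL final) in HCl (0.1 N final) added for 20 min at room temperature. Fluorescence read after NaOH (0.12 N final).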

Nitric oxide synthase 1 = Nitric oxide synthase 1 (Homo sapiens, UniProt P29475); experiment: Inhibition of human nNOS expressed in HEK293 cells assessed as inhibition ionomycin induced nitric oxide production incubated for 24 hrs measured after 18 hrs of ionomycin challenge using 2,3-diaminonaphthalene by fluorescence assay; assay type: cell-based
Method in brief: (§3)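 HEK293 cells transfected for 4 h at 37 °C with human nNOS (10 μg) or human eNOS (15 μg) plasmid (Fugene 6, 3:1). Cells replated at 5e5 cells/mL and dosed with compound at once; SEITU (100 μM final) as positive control. After 24 h, cells activated with A23187 (83 nM final) for eNOS or ionomycin (30 μM final) for nNOS. NO read 18 h later as nitrite-DAN fluorescence.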

[13] = Half life in mouse at 10 mg/kg, po; assay type: ADME, organism-based; parameters: dose 10 mg/kg, route oral; conditions: in vivo
Homo sapiens [14] = organism: Homo sapiens; experiment: Ratio of IC50 for human eNOS to EC50 for human iNOS
[15] = target: T1, Nitric oxide synthase, inducible (Mus musculus, UniProt P29477); experiment: Inhibition of mouse iNOS expressed in HEK293 cells assessed as inhibition of nitric oxide production after 18 hrs using 2,3-diaminonaphthalene by fluorescence assay; assay type: cell-based; method in brief: as §2
T1 sequence (P29477 whole entry): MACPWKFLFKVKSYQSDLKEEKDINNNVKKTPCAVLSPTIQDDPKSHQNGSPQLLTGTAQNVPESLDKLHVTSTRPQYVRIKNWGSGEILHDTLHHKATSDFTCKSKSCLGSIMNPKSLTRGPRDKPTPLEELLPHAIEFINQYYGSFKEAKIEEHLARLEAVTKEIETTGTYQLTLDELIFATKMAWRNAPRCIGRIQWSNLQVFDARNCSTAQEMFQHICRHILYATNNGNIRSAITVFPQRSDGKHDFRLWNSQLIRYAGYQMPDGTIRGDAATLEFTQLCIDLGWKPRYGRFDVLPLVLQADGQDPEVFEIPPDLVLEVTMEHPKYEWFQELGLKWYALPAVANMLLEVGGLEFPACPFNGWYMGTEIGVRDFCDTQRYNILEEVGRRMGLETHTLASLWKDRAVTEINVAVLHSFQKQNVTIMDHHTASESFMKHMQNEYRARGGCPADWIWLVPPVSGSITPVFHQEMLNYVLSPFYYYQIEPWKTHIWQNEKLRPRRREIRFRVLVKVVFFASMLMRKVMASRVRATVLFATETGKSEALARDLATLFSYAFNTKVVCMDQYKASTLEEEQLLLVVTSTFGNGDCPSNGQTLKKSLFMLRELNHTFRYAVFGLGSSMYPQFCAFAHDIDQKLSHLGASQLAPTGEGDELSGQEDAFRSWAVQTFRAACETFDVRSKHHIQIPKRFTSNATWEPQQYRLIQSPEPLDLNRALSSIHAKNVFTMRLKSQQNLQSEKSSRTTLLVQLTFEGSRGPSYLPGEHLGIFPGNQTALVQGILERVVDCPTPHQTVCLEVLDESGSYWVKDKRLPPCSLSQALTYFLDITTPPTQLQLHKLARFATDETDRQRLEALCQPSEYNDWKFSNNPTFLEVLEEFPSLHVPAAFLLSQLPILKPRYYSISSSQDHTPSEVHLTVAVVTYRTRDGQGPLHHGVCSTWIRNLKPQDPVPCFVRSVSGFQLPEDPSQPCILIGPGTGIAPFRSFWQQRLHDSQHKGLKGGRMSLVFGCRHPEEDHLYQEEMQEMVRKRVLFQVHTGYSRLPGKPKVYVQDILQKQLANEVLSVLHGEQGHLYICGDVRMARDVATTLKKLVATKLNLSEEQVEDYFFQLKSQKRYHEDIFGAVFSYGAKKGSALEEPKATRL

Nitric oxide synthase 3 = target: T2, Nitric oxide synthase 3 (Homo sapiens, UniProt P29474); experiment: Inhibition of human eNOS expressed in HEK293 cells assessed as inhibition A23187 induced nitric oxide production incubated for 24 hrs measured after 18 hrs of […] challenge using 2,3-diaminonaphthalene by fluorescence assay; assay type: cell-based; method in brief: as §3
T2 sequence (P29474 whole entry): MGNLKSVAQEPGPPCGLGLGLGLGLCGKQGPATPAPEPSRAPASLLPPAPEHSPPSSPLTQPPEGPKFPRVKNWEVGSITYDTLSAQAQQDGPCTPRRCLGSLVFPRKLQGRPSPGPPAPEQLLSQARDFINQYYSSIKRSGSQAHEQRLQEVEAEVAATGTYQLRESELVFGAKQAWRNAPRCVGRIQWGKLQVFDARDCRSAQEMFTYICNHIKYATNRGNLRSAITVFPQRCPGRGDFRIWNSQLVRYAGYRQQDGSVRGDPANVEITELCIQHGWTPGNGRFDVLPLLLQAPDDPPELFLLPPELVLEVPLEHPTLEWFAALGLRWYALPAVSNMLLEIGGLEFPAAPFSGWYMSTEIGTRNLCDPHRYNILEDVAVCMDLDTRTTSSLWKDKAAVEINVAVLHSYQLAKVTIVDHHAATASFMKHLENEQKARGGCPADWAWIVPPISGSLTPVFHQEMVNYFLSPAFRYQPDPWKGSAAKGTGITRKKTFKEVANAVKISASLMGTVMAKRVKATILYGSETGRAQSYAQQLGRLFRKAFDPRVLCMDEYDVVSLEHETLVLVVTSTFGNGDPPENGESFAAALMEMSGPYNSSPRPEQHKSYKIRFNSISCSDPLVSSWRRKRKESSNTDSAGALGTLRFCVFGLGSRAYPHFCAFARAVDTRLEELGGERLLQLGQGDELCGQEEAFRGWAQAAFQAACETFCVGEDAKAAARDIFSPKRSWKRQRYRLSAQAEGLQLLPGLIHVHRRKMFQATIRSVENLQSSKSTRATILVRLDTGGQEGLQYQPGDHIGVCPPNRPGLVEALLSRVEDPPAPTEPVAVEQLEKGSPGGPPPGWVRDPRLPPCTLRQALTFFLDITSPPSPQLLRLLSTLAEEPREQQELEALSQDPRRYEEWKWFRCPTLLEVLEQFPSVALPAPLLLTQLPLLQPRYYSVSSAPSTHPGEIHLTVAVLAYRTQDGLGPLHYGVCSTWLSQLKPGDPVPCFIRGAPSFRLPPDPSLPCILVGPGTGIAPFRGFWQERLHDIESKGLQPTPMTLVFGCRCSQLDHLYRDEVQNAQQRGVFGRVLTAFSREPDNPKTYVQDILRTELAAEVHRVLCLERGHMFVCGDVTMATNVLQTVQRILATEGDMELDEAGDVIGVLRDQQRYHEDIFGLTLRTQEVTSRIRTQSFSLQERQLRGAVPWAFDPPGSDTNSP

[16] = Cmax in mouse at 3 mg/kg, iv and 10 mg/kg, po; assay type: ADME, organism-based; conditions: in vivo
[17] = AUC in mouse at 3 mg/kg, iv and 10 mg/kg, po; assay type: ADME, organism-based; conditions: plasma
Homo sapiens [18] = organism: Homo sapiens; experiment: Ratio of IC50 for human nNOS to EC50 for human iNOS
Liver = experiment: Half life in mouse liver microsomes assessed as formation of oxidation product and glucuronide conjugate; assay type: ADME, Microsome
Method in brief: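 Mouse liver microsomes run under combined phase I oxidation and phase II glucuronide conjugation; half-life reported in minutes.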

[19] = target: T3, Nitric oxide synthase 3 (Homo sapiens) (UniProt P29474); experiment: Inhibition of human eNOS expressed in HEK293 cells assessed as inhibition A23187 induced nitric oxide production at 100 uM incubated for 24 hrs measured after 18 hrs of […] challenge using 2,3-diaminonaphthalene by fluorescence assay; assay type: cell-based
T3 sequence (whole entry): T2 sequence (P29474 whole entry)

Chain of Nitric oxide synthase, inducible (Homo sapiens, UniProt P35228) (P35228 whole entry): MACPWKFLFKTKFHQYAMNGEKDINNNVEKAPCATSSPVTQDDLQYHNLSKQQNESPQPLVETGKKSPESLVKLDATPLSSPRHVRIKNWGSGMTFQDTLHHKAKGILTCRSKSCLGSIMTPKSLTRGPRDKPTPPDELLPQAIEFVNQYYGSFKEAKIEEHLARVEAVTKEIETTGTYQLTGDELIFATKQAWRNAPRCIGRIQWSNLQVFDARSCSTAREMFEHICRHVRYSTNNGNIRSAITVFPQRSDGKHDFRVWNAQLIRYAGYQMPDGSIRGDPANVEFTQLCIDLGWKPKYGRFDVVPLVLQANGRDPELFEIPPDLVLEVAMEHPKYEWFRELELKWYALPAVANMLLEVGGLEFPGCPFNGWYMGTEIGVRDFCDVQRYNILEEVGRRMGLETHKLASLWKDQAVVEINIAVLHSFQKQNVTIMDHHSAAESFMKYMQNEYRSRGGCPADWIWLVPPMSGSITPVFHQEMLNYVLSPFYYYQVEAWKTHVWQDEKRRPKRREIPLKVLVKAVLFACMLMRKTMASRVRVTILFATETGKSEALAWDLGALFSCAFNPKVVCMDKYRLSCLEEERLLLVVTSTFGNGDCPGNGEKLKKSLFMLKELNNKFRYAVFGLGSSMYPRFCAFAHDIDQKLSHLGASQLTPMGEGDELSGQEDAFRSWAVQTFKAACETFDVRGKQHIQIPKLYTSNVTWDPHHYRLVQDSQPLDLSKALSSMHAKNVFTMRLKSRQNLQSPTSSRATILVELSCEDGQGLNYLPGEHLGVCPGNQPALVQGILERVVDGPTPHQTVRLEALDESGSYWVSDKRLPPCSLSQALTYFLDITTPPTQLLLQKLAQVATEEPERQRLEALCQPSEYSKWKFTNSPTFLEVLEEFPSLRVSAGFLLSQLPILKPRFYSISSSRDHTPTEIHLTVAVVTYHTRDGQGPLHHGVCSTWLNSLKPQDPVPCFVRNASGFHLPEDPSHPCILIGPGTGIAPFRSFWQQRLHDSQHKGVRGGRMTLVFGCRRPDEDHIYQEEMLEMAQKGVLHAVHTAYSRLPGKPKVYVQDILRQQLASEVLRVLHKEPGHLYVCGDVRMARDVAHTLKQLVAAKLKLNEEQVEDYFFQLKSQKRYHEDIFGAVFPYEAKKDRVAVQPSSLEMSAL
Chain of Nitric oxide synthase 1 (P29475 whole entry): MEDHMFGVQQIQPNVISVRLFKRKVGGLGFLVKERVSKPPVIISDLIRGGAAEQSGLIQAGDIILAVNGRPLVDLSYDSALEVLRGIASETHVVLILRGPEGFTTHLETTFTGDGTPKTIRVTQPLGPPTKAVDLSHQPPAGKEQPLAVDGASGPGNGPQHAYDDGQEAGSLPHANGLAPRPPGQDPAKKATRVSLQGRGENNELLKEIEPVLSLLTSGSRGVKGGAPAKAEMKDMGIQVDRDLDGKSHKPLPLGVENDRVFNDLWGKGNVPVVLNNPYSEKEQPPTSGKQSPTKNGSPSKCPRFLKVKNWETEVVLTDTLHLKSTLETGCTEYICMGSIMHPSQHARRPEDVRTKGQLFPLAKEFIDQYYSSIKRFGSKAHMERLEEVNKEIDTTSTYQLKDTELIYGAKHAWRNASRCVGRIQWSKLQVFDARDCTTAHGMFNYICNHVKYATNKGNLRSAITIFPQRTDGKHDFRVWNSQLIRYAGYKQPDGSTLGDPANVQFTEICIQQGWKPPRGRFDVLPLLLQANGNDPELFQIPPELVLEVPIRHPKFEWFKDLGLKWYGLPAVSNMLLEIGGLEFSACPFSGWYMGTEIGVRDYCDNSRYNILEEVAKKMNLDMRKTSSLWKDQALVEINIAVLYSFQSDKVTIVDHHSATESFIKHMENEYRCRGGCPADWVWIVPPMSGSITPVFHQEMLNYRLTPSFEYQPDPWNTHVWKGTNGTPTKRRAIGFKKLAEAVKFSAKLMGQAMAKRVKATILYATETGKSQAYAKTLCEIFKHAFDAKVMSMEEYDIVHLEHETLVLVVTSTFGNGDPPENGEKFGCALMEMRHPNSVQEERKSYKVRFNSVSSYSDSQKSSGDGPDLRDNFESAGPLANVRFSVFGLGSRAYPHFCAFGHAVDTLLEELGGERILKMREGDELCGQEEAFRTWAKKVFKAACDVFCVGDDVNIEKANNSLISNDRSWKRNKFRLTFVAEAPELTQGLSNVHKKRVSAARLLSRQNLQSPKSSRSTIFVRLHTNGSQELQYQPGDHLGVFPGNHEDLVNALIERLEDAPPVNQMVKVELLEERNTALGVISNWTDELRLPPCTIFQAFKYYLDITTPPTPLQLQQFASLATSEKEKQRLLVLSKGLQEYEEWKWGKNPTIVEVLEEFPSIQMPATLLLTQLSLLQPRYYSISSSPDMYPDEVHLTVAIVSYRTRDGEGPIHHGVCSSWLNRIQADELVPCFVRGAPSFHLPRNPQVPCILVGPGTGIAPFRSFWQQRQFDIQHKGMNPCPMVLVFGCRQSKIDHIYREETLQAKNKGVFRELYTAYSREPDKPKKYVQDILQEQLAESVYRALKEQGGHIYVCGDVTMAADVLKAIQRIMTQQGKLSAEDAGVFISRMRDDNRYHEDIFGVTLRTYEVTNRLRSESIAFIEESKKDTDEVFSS

SMILES: Cl.O=c1cc(Cn2c(C3CCC3)nc3nccnc32)c2cccc(F)c2[nH]1
- Vd [1]: 1.2 L/kg
- Cmax [2]: 1800 ng/mL
- half-life [3]: 6.8 h
- clearance [4]: 4.3 mL/min/kg
- AUC [5]: 23000 ng·h/mL
- half-life [6]: 10 h
- bioavailability [7]: 93%

SMILES: Cl.O=c1cc(Cn2c(C3CCC3)nc3nccnc32)c2ccc(F)c(F)c2[nH]1
- Vd [1]: 3 L/kg
- Cmax [2]: 3300 ng/mL
- half-life [3]: 13 h
- clearance [4]: 6 mL/min/kg
- AUC [5]: 18000 ng·h/mL
- half-life [6]: 9 h
- bioavailability [7]: 63%

SMILES: NCC1(CC(=O)O)CCCCC1 [GABAPENTIN]
- Activity (Mus musculus [8]): Active
- ED50 (Mus musculus [9]): 110 mg/kg
- Activity (Mus musculus [10]): Dose-dependent effect

SMILES: CN(C)c1ccnc2c1nc(C1CCC1)n2Cc1cc(=O)[nH]c2c(F)c(F)ccc12
- inhibition in vivo at 30 mg/kg (Mus musculus [11]): 30%
- EC50 [12]: 170 nM
- EC50 (Nitric oxide synthase 1): 1000 nM
- half-life [13]: 1.4 h
- Ratio EC50 (Homo sapiens [14]): > 590
- EC50 [15]: 1800 nM
- EC50 (Nitric oxide synthase 3): > 100000 nM
- Cmax [16]: 400 ng/mL
- AUC [17]: 700 ng·h/mL
- Ratio EC50 (Homo sapiens [18]): 5.9
- t1/2 (Liver): 8 min
- inhibition [19]: < 50%
